Most compounds without a hit are left out; they make up all but 2.6% or so of the library.
MC4R barr agon: agonists of human melanocortin 4 receptor (MC4R) beta-arrestin; P32245; U2OS MC4R beta-arrestin complementation, luminescence; percent of melanotan II response, DMSO zero; activation, % at 8.9 µM; actives 0.98% (n = 360,000);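 active = activation above a per-plate cutoff, the mean activation of sample wells on that plate plus 3 SD, cut at about 8% in these data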
Target sequence (P32245 whole entry, looked up): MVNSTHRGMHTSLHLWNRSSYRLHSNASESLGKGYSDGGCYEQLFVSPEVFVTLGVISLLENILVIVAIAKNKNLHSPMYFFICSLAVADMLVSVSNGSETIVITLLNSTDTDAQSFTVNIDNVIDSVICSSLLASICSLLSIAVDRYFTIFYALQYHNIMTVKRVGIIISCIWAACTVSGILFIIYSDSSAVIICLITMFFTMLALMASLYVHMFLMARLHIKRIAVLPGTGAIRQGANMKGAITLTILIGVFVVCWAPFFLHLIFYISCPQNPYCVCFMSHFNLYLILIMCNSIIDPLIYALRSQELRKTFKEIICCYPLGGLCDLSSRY
T cell modulator: T cell immune modulators affecting CD8 T cell-vesicle binding | actives 0.068% (n = 330,000) | AID 2052 | 2C CD8+ T cell-vesicle binding, flow cytometry; stronger effect = lower value | response (vesicle binding), % at 7 µM;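 active = response, share of CD8 T cells binding vesicles, and their 90th percentile fluorescence all below set limits, cut at about 80% in these data, passing the limit was not always enough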;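 also: values below 100% mean blocked vesicle binding to the CD8+ T cells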
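Also added: QL9-peptide-loaded Drosophila micro-vesicles bearing Ld, ICAM-1 and B7-1; Test system: purified 2C TCR transgenic mouse naive CD8+ T cells; Measured by: cytometric PE anti-B7-1 and Alexa647 anti-CD8 signals after 1% paraformaldehyde fixation; Timing: binding step 1.5 h, 37 °C, antibody labelling 20 min, ice.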
Granule exo inh: blocks lytic granule exocytosis. TALL-104 LAMP-1 surface exposure, flow cytometry; cells stimulated with thapsigargin and PMA. inhibition, % at 10 µM. actives 0.66% (n = 360,000). AID 651702;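 active = inhibition above about 55%, limit read from the data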
MC4R antag cAMP: blocks human MC4R cAMP signaling; P32245; MC4R-expressing cells, MTII-stimulated cAMP, LANCE TR-FRET; inhibition, % at 6.5 µM; actives 0.48% (n = 360,000);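 active = inhibition above its plate's cutoff, the mean of tested wells on that plate plus 3 SD, cut at about 29% in these data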;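 also: 0% = Melanotan II alone and 100% = Melanotan II plus saturating MCL0020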
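Assay system: human MC4R-expressing U2OS cells; reagent: Melanotan II stimulation of cells; dosing: 6.5 µM single dose; timing: compound 30 min, challenge 1 h, detection 1 h; signal: TR-FRET cAMP assay; replicates: one well per compound, no replicates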
EP2 antag: EP2 receptor (human) inhibition | P43116 | actives 0.52% (n = 260,000) | inhibition, % at 25 µM | C6 glioma cells expressing human EP2, cAMP TR-FRET; cells stimulated with saturating PGE2;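 active = percent inhibition above 40 after rounding to a whole number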;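 also: rat C6 glioma host cells with rolipram phosphodiesterase inhibitor present; the protocol text gives 20 µM as final concentration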
EP2 mod: modulators of human EP2 prostaglandin E2 receptor; actives 0.83% (n = 260,000); EP2-expressing cells, cAMP HTRF FRET, PGE2 co-stimulation; P43116; induction, % at 25 µM;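 active = compounds whose cAMP rise, as percent of the full-agonist control response, exceeds 60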;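 also: rat C6 glioma line stably carrying human EP2 under a CMV promoter; the protocol text gives 20 µM as final concentration; 100% = response of wells given 1 µM PGE2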
U2OS cAMP counter: nonselective cAMP signaling inhibitor, MC4R antagonist counter-screen | parental U2OS, forskolin cAMP, LANCE TR-FRET | actives 26% (n = 1,600) | inhibition, % at 6.5 µM | shares compounds with MC4R antag cAMP;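 active = mean inhibition over triplicates above the low-control well mean plus 3 SD, set per campaign, cut at about 13% in these data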;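 also: signal is single emission at 671 nm which falls as cellular cAMP rises; 0% = forskolin-stimulated wells and 100% = buffer without forskolin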
MC4R cAMP antag: human MC4R cAMP antagonism confirmation; shares compounds with MC4R antag cAMP; MC4R-expressing cells, MTII-stimulated cAMP, TR-FRET; inhibition, % at 6.5 µM; actives 27% (n = 1,600); AID 602195; in the data active = inhibition above about 29%;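 also: 0% = agonist stimulated wells alone and 100% = agonist stimulated wells plus saturating reference antagonist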
An asterisk follows results filed as active; i = inactive; / = no result given.

SMILES	MC4R barr agon	T cell modulator	Granule exo inh	MC4R antag cAMP	EP2 antag	EP2 mod	U2OS cAMP counter	MC4R cAMP antag
COc1ccc(NC(=O)C2Cc3c(-c4ccc(NC(C)=O)cc4)ccnc3O2)cn1 (stereo not drawn)	-0.4	/	-2.1	-8.2	/	/	/	/
COCCN(CC(=O)NCC1CCCO1)C(=O)CCC(=O)Nc1cc(C)ccn1 (stereo not drawn)	-1.8	168.6	-3.4	0.3	17.4	28.8	/	/
COc1ccccc1C(=O)Nc1nnc(SCC(=O)Nc2ccc3c(c2)oc2ccccc23)s1	-1.9	i	1.7	10.2	10.5	-1.9	/	/
C[C@@H]1[C@H]2CCCC[C@H]2CN(C(=O)OC(C)(C)C)[C@@H]1c1cn(Cc2ccccc2)c2ccc(F)cc12	-1.2	/	-1.4	6.4	/	/	/	/
C/C(=N/NC(=O)CNC(=O)c1ccccc1F)c1ccc2c(c1)CCCC2	0.1	281.2	-0.6	8.2	6.3	-0.3	/	/
COc1ccc(S(=O)(=O)NNC(=O)C23CC4CC(CC(C4)C2)C3)cc1	-2.5	296.5	-4.1	12.4	/	/	/	/
Cc1cccc(-c2n[nH]c(=S)n2C)c1	-2.9	571.6	5.6	-1.0	2.7	-25.9	/	/
CCOC(=O)c1ccc(N=c2sc(C(=O)OC)cc(=O)n2-c2ccc(C(=O)OCC)cc2)cc1	0.8	564.1	1.4	32.1*	10.9	24.9	6.2	18.1
CCOC(=O)c1sc2nccc(N(C)C)c2c1N=CNOC	-1.1	503.4	-1.7	-16.1	17.8	10.9	/	/
Cc1cccc(CS(=O)(=O)c2ncc(Cl)c(C(=O)Nc3nnc(C(C)C)s3)n2)c1	-2.9	306.2	21.2	57.9*	/	/	27.1*	53.8*
Cc1ccc(CS(=O)(=O)c2ncc(Cl)c(C(=O)Nc3nnc(C(C)C)s3)n2)cc1	-1.3	432.7	-0.8	51.2*	/	/	24.0*	40.9*
CSCCC(NC(=O)c1ccccc1Cl)C(=O)Nc1ccc(C)c(S(=O)(=O)N2CCOCC2)c1 (stereo not drawn)	3.0	677.3	-7.0	29.2*	/	/	8.4	12.6
COc1cccc(NC(=O)CN2C(=O)C(=O)N(C3CCCC3)C2=O)c1	-0.3	360.4	-11.4	0.0	/	/	/	/
NS(=O)(=O)c1ccc(NC(=O)COC(=O)c2ncc(Cl)c(Cl)c2Cl)cc1	-1.0	493.5	-2.6	32.2*	/	/	12.8	28.9*
Cc1cccc(NC(=O)C2(c3ccccc3)CCOCC2)c1	-0.9	713.7	1.3	-0.6	5.4	-9.1	/	/
CCCN(CC(=O)Nc1ccccc1C)CC(=O)Nc1ccc(Br)cc1F	1.6	311.4	30.2	28.7*	/	/	0.3	3.0
CSc1nnc(NC(=O)c2nc(S(=O)(=O)Cc3ccccc3F)ncc2Cl)s1	-2.2	136.8	21.7	40.7*	/	/	17.5*	38.0*
Cc1ccc(C(=O)NCC(=O)OCC(=O)Nc2ccc(Cl)cc2C(F)(F)F)cc1C	3.6	248.7	-4.0	28.8*	4.3	26.4	6.3	17.6
Cc1noc(C)c1S(=O)(=O)N1CCC(C(=O)NC2CCN(Cc3ccccc3)CC2)CC1	-0.3	/	-1.3	0.3	8.1	0.9	/	/
O=C1OCCC1Sc1nnc(-c2ccc(F)cc2)n1Cc1ccccc1 (stereo not drawn)	-1.7	302.3	2.7	32.1*	2.5	14.3	25.8*	32.3*
CCNc1nc(NC(C)C)nc(SCCOc2ccc(C)cc2)n1	-0.3	220.0	23.4	-2.1	7.6	47.9	/	/
Cc1ccc(S(=O)(=O)Nc2nc(C)cc(NN)n2)cc1	-1.2	392.0	6.5	28.8*	12.2	9.2	3.8	9.4
COCCCn1c(=O)c2sccc2n2c(CCCC(=O)NCc3ccccc3)nnc12	-2.4	295.6	4.8	-1.4	/	/	/	/
Brc1ccc(Nc2nc(-c3cccnc3)cs2)cc1	5.6	i	2.0	5.8	9.9	23.1	/	/
Nc1c(Cl)cc(Cl)cc1C(=O)OCC(=O)N1CCOCC1	-1.4	372.3	0.5	-5.6	3.6	-8.1	/	/

Screens: PubChem, several laboratories
